High-throughput results deposited in PubChem by several laboratories.
ROMK mod – modulators of human ROMK potassium channel; actives 2% (n = 130,000); B-score at 10 µM; Tet-inducible ROMK, thallium flux fluorescence; actives lie on both sides;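 active = signal ratio slope over the read window, or its plate-corrected B-score, at least 3 SD from the plate mean, either direction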;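 also: B-score of the F/F0 ratio slope over 7 to 12 s after thallium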
Target sequence (P48048 whole entry, looked up): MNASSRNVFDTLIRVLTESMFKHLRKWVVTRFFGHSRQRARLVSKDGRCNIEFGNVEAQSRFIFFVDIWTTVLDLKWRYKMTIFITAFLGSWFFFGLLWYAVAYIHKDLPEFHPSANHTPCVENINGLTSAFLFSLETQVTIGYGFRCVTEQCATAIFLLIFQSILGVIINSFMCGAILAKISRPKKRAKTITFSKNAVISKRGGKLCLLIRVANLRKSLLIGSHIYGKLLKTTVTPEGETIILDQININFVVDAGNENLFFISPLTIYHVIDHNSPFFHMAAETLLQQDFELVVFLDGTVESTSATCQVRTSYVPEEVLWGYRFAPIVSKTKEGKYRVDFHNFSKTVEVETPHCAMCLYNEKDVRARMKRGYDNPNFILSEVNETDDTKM
Biofilm kill mix – mixtures killing C. albicans biofilm. AID 1242. C. albicans biofilm persisters + clotrimazole, fluorescence viability; primary screen in compound mixtures of four per well. inhibition, % at 7.6 µM. actives 0.02% (n = 120,000);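 active = inhibition above 30.3% in the primary screen of four-compound pools, then above 30% when the compound was retested; inconclusive = passed the primary limit but could not be retested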;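 also: compounds exposed to preformed 24 h biofilms for 48 h; 0% = untreated biofilm control and 100% = clotrimazole plus chlorhexidine kill blank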
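Test system: C. albicans CAF4-2 wild-type biofilms; buffer or medium: RPMI/MOPS medium, pH 7.0; schedule: 24 h biofilm formation, then 48 h compound exposure, 37 °C; detection: Alamar Blue fluorescence; measure: percent inhibition of biofilm viability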
ROMK hit retest – confirmation of human ROMK potassium channel modulators. shares compounds with ROMK mod. ROMK thallium flux, fluorescence ratio; hits give low values. normalized thallium flux (F/F0 slope) at 10 µM. actives 54% (n = 3,000). AID 1917;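 active = Flux at 10 µM at least 3 SD below or above vehicle control mean in one or both replicates; inconclusive = no clear call, values can overlap the other calls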
* marks the source's active call; other numbers are inactive results; u = inconclusive; x = not tested or not shown. This is one part of a sample in which hits are shown more often than they occur.

SMILES	ROMK mod	Biofilm kill mix	ROMK hit retest
C/C(N)=C(/C#N)C(=O)CSc1nc2ccccc2c(=O)n1Cc1ccc(C)cc1	0.25	9	x
CC(=O)c1ccc(NC(=S)N2c3ccccc3CC2C)cc1 (stereo unspecified)	x	10	x
CSc1cccc(NC(=S)NCCCN2CCN(c3ccc(F)cc3)CC2)c1	-2.7*	13	0.053*
Cc1[nH][nH]c(=O)c1C(c1ccc(O)c([N+](=O)[O-])c1)c1c(C)[nH][nH]c1=O	x	6	0.077
CCOc1ccc(/C(C)=N/N2C(=O)C(CC(=O)Nc3ccc(OC)cc3[N+](=O)[O-])SC2=Nc2cccc(C)c2C)cc1 (stereo unspecified)	-0.029	16	x
CCCCNS(=O)(=O)c1ccc(S(=O)(=O)NCc2ccncc2)cc1	-1	14	x
CC(NC(=O)c1cccc(Cn2cc([N+](=O)[O-])cn2)c1)c1ccc(C(C)(C)C)cc1 (stereo unspecified)	-0.044	x	x
Cc1c(Cl)cccc1NC(=O)CSC(N)=O	-2.6*	16	0.075
O=C(CCN1C(=O)/C(=C/c2ccccc2)SC1=S)NNC(=O)c1ccncc1	-0.88	6	x
O=C(CSc1nnnn1C1CC2CCC1C2)Nc1ccnc2ccccc12 (stereo unspecified)	x	x	u
Nc1nc(SCC(=O)C23CC4CC(CC(C4)C2)C3)n[nH]1	-0.19	x	x
COC(=O)CCN(C(=O)c1ccc(N2CCCCC2)c([N+](=O)[O-])c1)c1ccccn1	-2.1*	-7	0.067*
C=CCOc1c(Br)cc(/C=N/O)cc1OCC	-3.8*	-3	0.057*
Cc1cc(NC(=O)CO/N=C/c2ccc3c(c2)OCO3)ccc1Br	-0.93	8	x
N#CC(C#N)=C1C=CC=CN1/C(=C\c1ccccc1Cl)C(=O)c1ccccc1	-5.6*	23	0.041*
NNc1ccc2c(C(F)(F)F)cc(C(F)(F)F)nc2n1	0.22	2	x
CCN1CCN(CCCNC(=O)c2ccc(/C=C3/Sc4ccccc4N(Cc4ccccc4F)C3=O)cc2)CC1	-3.3*	16	0.077
O=C(Nc1ccc(Cl)cc1)OCc1cn(-c2ccccc2)nn1	0.28	10	u
Cc1cccnc1NC(=O)C1c2ccccc2Oc2ccccc21	0.16	10	x
O=C1CCCN1CCCNC(=S)Nc1ccccc1Cl	-0.23	23	x
CC(C)C(=O)N1CCN(c2nc(-c3ccccc3)c3c(c2C#N)CCCC3)CC1	0.12	x	x
Cc1ccc(SC(C)C(=O)NCc2ccncc2)cc1 (stereo unspecified)	2.5*	6	0.084
CN(c1ccccc1)S(=O)(=O)c1cccc(NC(=O)c2ccc3ncsc3c2)c1	x	10	0.067*
CC(=O)N1CC=C2C(C#N)=C(N)C(C#N)(C#N)C(C)C2C1 (stereo unspecified)	-0.44	x	x
NNC(=O)c1cc(O)c(O)c(O)c1	0.038	-1	x
SMILES	ROMK mod	Biofilm kill mix	ROMK hit retest
NS(=O)(=O)c1ccc(CCNC(=O)CSc2nnc3ccccn23)cc1	-0.36	10	x
Cc1cccc(Nc2ccccc2C(=O)O)c1C	x	8	x
Cc1ccc(S(=O)(=O)CC(=O)c2ccc([N+](=O)[O-])cc2)cc1	x	18	0.089
CCCC(=O)Nc1sc2c(c1C#N)CCCC2	-0.17	x	x
COc1ccc2c(c1)Cc1sc(NC(=O)c3cccs3)nc1-2	-4.1*	x	0.076
CC(=O)Nc1ccc(S(=O)(=O)Nc2cccc(-c3ccc4nncn4n3)c2)cc1	0.2	16	x
CC(C)Nc1oc(-c2cccc3ccccc23)nc1C#N	-0.37	x	x
OC(COc1ccc2cc(Br)ccc2c1)CN1CCCC1 (stereo unspecified)	x	x	0.064*
CC1CN(C(=O)c2cc3c(s2)CCC3)CC(C)O1 (stereo unspecified)	x	x	0.086
CCc1cc2c(=O)c(-c3cscn3)coc2cc1O	2.5*	x	0.076
COC(=O)C1=NN(C(=O)c2ccc(Br)cc2)C(O)(C(C)(C)C)C1 (stereo unspecified)	0.0026	18	x
Cc1cc(C)n(-c2nc(NCCCN(C)C)c3c4c(sc3n2)CCCC4)n1	-2.8	0	x
CSc1nnc(-c2ccc(NC(=O)CCc3ccccc3)cc2)n1C	-0.69	x	x
c1cnc2nc(-c3ccc4c(c3)OCO4)cn2c1	-0.085	12	x
COC(=O)N/N=C/c1ccc(-c2cc(Cl)ccc2Cl)o1	x	-6	0.066*
Cc1ccc(C(C(=O)NC2CCCC2)N(Cc2ccc3c(c2)OCO3)C(=O)c2snc(C(N)=O)c2N)cc1 (stereo unspecified)	x	19	x
CCN(CC)C(=O)CSc1nc2c(sc(=S)n2-c2ccccc2)c(=O)n1Cc1ccco1	-0.29	x	x
Cc1cc(NC(=O)c2ccccc2F)ncc1NC(=O)c1cccs1	-0.41	18	x
COc1ccc(/C=C(/Sc2nnc(-c3ccc(Cl)cc3)o2)C(=O)O)cc1	0.48	15	x
O=Cc1ccc(-c2ccc([N+](=O)[O-])cc2Cl)o1	0.58	12	x
O=S(=O)(NC(=NC1CCCC1)C(F)(F)F)c1ccccc1	-0.025	x	x
O=C(COc1ccccc1)Nc1nccs1	3*	-10	0.077
CCCCCCCCC[n+]1cccc2c3ccccc3ccc21	-5.7*	x	0.042*
CC(C)(C)NC(=O)CCc1ncc(C(F)(F)F)cc1Cl	x	21	x
CCn1cc(S(=O)(=O)N2CCN(Cc3ccc(F)cc3)CC2)cn1	-23*	-3	0.083
SMILES	ROMK mod	Biofilm kill mix	ROMK hit retest
Cc1c(/C(O)=C2/C(=O)C(=O)N(CCN(C)C)C2c2ccc(C(C)C)cc2)cnn1-c1ccccc1 (stereo unspecified)	x	26	x
Cc1cc(Cl)c(OCCCN2CCCCC2)c(Br)c1	-2.7	18	x
COc1ccc(S(=O)(=O)NC(C)C)cc1-n1cnnn1	0.46	6	x
O=C(NC(CC(=O)N1CCN(c2ccc([N+](=O)[O-])cc2)CC1)c1ccccc1)c1ccccc1Cl (stereo unspecified)	-0.45	10	x
O=C(Cn1cnc2c(nnn2Cc2ccc(F)cc2)c1=O)N1CCCc2ccccc21	-0.47	4	x
Cc1cccn2c(=O)c(C=O)c(N3CCCCCC3)nc12	2.1*	x	0.074
Cc1noc(C)c1COC(=O)c1cc(C)n(-c2ccccc2)c1C	x	x	0.088
Cc1ccc(/C=N/N2CCCCC2)o1	-0.61	4	x
CCOC(=O)C(=NCCCN(C)C)NNc1ccc(Br)cc1	x	23	x
CC(C)N1CCC(N2CCN(Cc3ccc(-c4ccc(Cl)cc4)o3)CC2CCO)CC1 (stereo unspecified)	-3.7*	20	0.064*
CCOC(=O)c1ccc(Cl)c(S(=O)(=O)N2CCCC2)c1	0.75	13	x
COC(=O)c1ccc2c(=O)n(CCCCCC(=O)N3CCN(c4ccccc4)CC3)c(=O)[nH]c2c1	x	x	0.075
O=C(CC1C(=O)N(c2ccccc2)C(=O)N1Cc1ccco1)Nc1ccccc1 (stereo unspecified)	-0.4	18	x
Cc1occc1C(=O)N1CCN(Cc2ccccc2)CC1	-0.18	x	x
Cc1cc([N+](=O)[O-])nn1CC(=O)Nc1cccc2nonc12	0.19	24	x
Cc1ccc(S(=O)(=O)N2CCC(=O)N(CCOC(=O)Nc3cccc(Cl)c3)CC2)cc1	1	16	x
Cc1ccc(C)c(NC(=O)/C(C#N)=C/c2ccc(Sc3nncn3C)c([N+](=O)[O-])c2)c1	-3.1*	3	0.06*
O=C(Cn1c(=O)n(CCc2c[nH]c3ccccc23)c(=O)c2cccnc21)Nc1ccccc1F	2.8*	17	0.078
OCCSc1nc2ccccc2n1CCOc1ccccc1	-0.093	x	x
CCn1c(Cc2ccc(OC)cc2)nnc1SCC(=O)N1CCN(c2ccccc2)CC1	-0.081	x	x
